According to ChEMBL document CHEMBL3997772, “Tyrosyl-DNA Phosphodiesterase 1 Inhibitors: Usnic Acid Enamines Enhance the Cytotoxic Effect of Camptothecin” (J Nat Prod, 2016):
pIC50: −log10 of the molar value.

Experiments:
[1] = Cytotoxicity against human MCF7 cells over expressing TDP1 assessed as reduction in viable cells after 72 hrs by MTT assay; assay type: cell-based; details: MCF7 cells overexpressing TDP1
Summary of the method: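 MCF-7 cells (~2000/well) grown 24 h at 37 °C in IMDM, 5% CO2, then exposed to 0.1–100 μM compound for 72 h. Viable cells by MTT test; CC50 = concentration reducing cell number 50% vs untreated controls; average of three independent experiments.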

[2] = molecular target: T1, Tyrosyl-DNA phosphodiesterase 1 (Homo sapiens, UniProt Q9NUW8); assay: Inhibition of recombinant TDP1 (unknown origin) using 5'-(5,6 FAM-aac gtc agg gtc ttc c-BHQ1)-3' as substrate measured at 1 min interval by fluorimetric method
Summary of the method: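 Recombinant TDP1 1.3 nM with 50 nM FAM/BHQ1 biosensor in 50 mM Tris-HCl pH 8.0, 50 mM NaCl, 7 mM β-mercaptoethanol, 26 °C. Fluorescence read each minute (Ex485/Em520). Slope over 0–7 min linear phase compared with DMSO control; IC50 from 11-point concentration-response curve.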

[3] = molecular target: T1, Tyrosyl-DNA phosphodiesterase 1; assay: Inhibition of TDP1 in human MCF7 cells assessed as potentiation of camptothecin-induced cytotoxicity by measuring fold reduction in camptothecin CC50 at 0.5 uM after 72 hrs by MTT assay relative to camptothecin alone; assay type: cell-based
Summary of the method: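 MCF-7 cells (~2000/well), pre-grown 24 h at 37 °C in IMDM, 5% CO2, treated with graded camptothecin plus 0.5 μM enamine for 72 h. Viability by MTT; camptothecin CC50 taken as 50% reduction in cell number vs untreated controls, compared with and without enamine.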

[4] = Cytotoxicity against human A549 cells assessed as reduction in viable cells after 72 hrs by MTT assay; assay type: cell-based
Summary of the method: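 A-549 cells treated with compounds; after 72 h, viable cells measured by MTT colorimetric test. CC50 = concentration reducing cell number by 50% versus untreated controls.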

[5] = molecular target: T1, Tyrosyl-DNA phosphodiesterase 1; assay: Inhibition of TDP1 in human A549 cells assessed as potentiation of camptothecin-induced cytotoxicity by measuring fold reduction in camptothecin CC50 at 0.5 uM after 72 hrs by MTT assay relative to camptothecin alone; assay type: cell-based
Summary of the method: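 A-549 cells treated with graded camptothecin plus 0.5 μM enamine; viability by MTT after 72 h. Camptothecin CC50 compared with and without enamine.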

[6] = molecular target: T1, Tyrosyl-DNA phosphodiesterase 1; assay: Inhibition of recombinant TDP1 (unknown origin) assessed as reduction in BHQ1 excision from 3'-end of [32P]-labeled oligonucleotide substrate after 20 mins by polyacrilamide gel electrophoresis

T1 sequence (Q9NUW8 whole entry): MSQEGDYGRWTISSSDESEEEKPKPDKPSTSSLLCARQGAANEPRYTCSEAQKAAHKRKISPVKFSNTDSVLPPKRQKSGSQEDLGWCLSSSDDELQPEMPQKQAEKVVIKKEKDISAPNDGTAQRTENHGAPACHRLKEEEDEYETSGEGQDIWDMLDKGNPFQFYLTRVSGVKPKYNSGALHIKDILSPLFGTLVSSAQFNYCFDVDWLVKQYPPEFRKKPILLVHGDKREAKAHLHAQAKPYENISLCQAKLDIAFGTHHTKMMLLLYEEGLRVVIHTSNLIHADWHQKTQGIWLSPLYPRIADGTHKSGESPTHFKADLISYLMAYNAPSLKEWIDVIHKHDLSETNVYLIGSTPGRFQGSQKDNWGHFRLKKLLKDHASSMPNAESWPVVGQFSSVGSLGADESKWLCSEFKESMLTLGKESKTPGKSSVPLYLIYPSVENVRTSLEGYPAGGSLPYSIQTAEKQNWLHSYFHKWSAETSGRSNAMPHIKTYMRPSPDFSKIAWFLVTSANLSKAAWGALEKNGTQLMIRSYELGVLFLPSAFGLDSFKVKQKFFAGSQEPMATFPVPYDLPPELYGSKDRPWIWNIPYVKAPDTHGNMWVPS

In the case of `CC(=O)c1c(O)c(C)c(O)c2c1OC1=CC(=O)/C(=C(/C)NCCCN3CCOCC3)C(=O)C12C` (stereo not given), the CC50 at 72 h [1] was 24 µM and the pIC50 [2] was < 4.00.

With `CC(=O)C1=C(O)C=C2Oc3c(C(C)=O)c(O)c(C)c(O)c3[C@@]2(C)C1=O` [(+)-USNIC ACID] the CC50 at 72 h [1] was 52.3 µM and the pIC50 [2] was < 4.00.

In the case of `CC(=O)c1c(O)c(C)c(O)c2c1OC1=CC(=O)/C(=C(/C)Nc3ccc(F)cc3)C(=O)[C@]12C`, the fold change (FC) [3] was 1.6, the CC50 at 72 h [1] was > 50 µM and the pIC50 [2] was 6.03.

In the case of `CC(=O)c1c(O)c(C)c(O)c2c1OC1=CC(=O)/C(=C(/C)Nc3cccc(Br)c3)C(=O)C12C` (stereo not given), the CC50 at 72 h [4] was > 100 µM, the fold change (FC) [3] was 12.5 and the CC50 at 72 h [1] was 18.1 µM. For the same compound, the fold change (FC) [5] was 1.2 and the pIC50 [2] was 6.12.

For `CC(=O)c1c(O)c(C)c(O)c2c1OC1=CC(=O)/C(=C(/C)Nc3cccc(F)c3)C(=O)C12C` (stereo not given), the CC50 at 72 h [4] was > 100 µM, the fold change (FC) [3] was 12.8 and the CC50 at 72 h [1] was 35 µM. It also gave a fold change (FC) [5] of 1.6 and a pIC50 [2] of 5.86.

In the case of `CC(=O)c1c(O)c(C)c(O)c2c1OC1=CC(=O)/C(=C(/C)Nc3ccc(Br)cc3)C(=O)[C@@]12C`, the fold change (FC) [3] was 1.5, the pIC50 [6] was 5.34 and the CC50 at 72 h [1] was 39.3 µM. For the same compound, the pIC50 [2] was 6.59.

In the case of `CC(=O)c1c(O)c(C)c(O)c2c1OC1=CC(=O)/C(=C(/C)NCCc3ccc(O)cc3)C(=O)[C@@]12C`, the CC50 at 72 h [4] was 70 µM, the fold change (FC) [3] was 12.8 and the CC50 at 72 h [1] was 21.5 µM. It also gave a fold change (FC) [5] of 1.3 and a pIC50 [2] of 6.10.

With `CC(=O)c1c(O)c(C)c(O)c2c1OC1=CC(=O)/C(=C(/C)Nc3ccccc3)C(=O)[C@@]12C` the fold change (FC) [3] was 1.2, the CC50 at 72 h [1] was > 50 µM and the pIC50 [2] was 5.82.

With `CC(=O)c1c(O)c(C)c(O)c2c1OC1=CC(=O)/C(=C(/C)NCCCc3cc(C(C)(C)C)c(O)c(C(C)(C)C)c3)C(=O)C12C` (stereo not given) the CC50 at 72 h [4] was > 100 µM, the fold change (FC) [3] was 10.5 and the CC50 at 72 h [1] was > 50 µM. For the same compound, the fold change (FC) [5] was 3.5 and the pIC50 [2] was 6.80.

`CC(=O)c1c(O)c(C)c(O)c2c1OC1=CC(=O)/C(=C(/C)Nc3ccc(Br)cc3)C(=O)[C@]12C` gave a fold change (FC) [3] of 0.92, a CC50 at 72 h [1] of 10.6 µM and a pIC50 [2] of 6.24.

For `CC(=O)c1c(O)c(C)c(O)c2c1OC1=CC(=O)/C(=C(/C)Nc3ccc(F)cc3)C(=O)[C@@]12C`, the fold change (FC) [3] was 2.1, the CC50 at 72 h [1] was 22.2 µM and the pIC50 [2] was 5.81.

Work on `CC(=O)c1c(O)c(C)c(O)c2c1OC1=CC(=O)/C(=C(/C)Nc3ccccc3)C(=O)[C@]12C` yielded a fold change (FC) [3] of 1, a CC50 at 72 h [1] of 39 µM and a pIC50 [2] of 5.72.

For `CC(=O)c1c(O)c(C)c(O)c2c1OC1=CC(=O)/C(=C(/C)NCCc3cc(C(C)(C)C)c(O)c(C(C)(C)C)c3)C(=O)C12C` (stereo not given), the fold change (FC) [3] was 1.7, the CC50 at 72 h [1] was > 50 µM and the pIC50 [2] was 6.72.

With `CC(=O)c1c(O)c(C)c(O)c2c1OC1=CC(=O)/C(=C(/C)Nc3ccc(Cl)cc3)C(=O)[C@@]12C` the fold change (FC) [3] was 0.51, the CC50 at 72 h [1] was > 50 µM and the pIC50 [2] was 5.74.

With `CC(=O)c1c(O)c(C)c(O)c2c1OC1=CC(=O)/C(=C(/C)NCCN(C)C)C(=O)C12C` (stereo not given) the CC50 at 72 h [1] was 33 µM and the pIC50 [2] was < 4.00.

With `CC(=O)C1=C(O)C=C2Oc3c(C(C)=O)c(O)c(C)c(O)c3[C@]2(C)C1=O` [(-)-USNIC ACID] the pIC50 [2] was < 4.00.

`CC(=O)c1c(O)c(C)c(O)c2c1OC1=CC(=O)/C(=C(/C)Nc3ccc(Cl)cc3)C(=O)[C@]12C` gave a fold change (FC) [3] of 0.35, a CC50 at 72 h [1] of 16 µM and a pIC50 [2] of 5.79.
